{"source": "paper PMC6753381", "about": "(Cell reports, 2019)", "key": {"[1]": {"tested_on": "Ca45 2+ uptake in 3T3-L1 adipocytes", "assay": "Ca45 2+ uptake assay in 3T3-L1 adipocytes", "assay_type": "cell-based, mouse", "settings": "differentiated 3T3-L1 adipocytes, 3 min, pH 7.4, 37°C; ISO 100 nM", "summary_of_the_method": "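Differentiated adipocytes were washed twice, 15 min apart, at 37°C in 150 mM NaCl, 5 mM KCl, 2 mM CaCl2 and 10 mM HEPES, pH 7.4. They were then incubated 3 min in Ca-free buffer with 2 μCi 45Ca2+, peptide at several concentrations and isoproterenol 100 nM. Stop with ice-cold Ca-free buffer containing 2 mM EGTA and 1 mM LaCl3, then three washes. Lysis in 0.1% Triton X-100; scintillation counting, cpm/well.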"}, "3T3-L1 adipocytes": {"tested_on": "3T3-L1 adipocytes", "assay": "Lipolysis", "assay_type": "cell-based, mouse", "settings": "1 h pretreatment, ISO 50 nM, no TLQP-21", "summary_of_the_method": "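Adipocytes serum-starved 3 h in KRH buffer (HEPES 10 mM, CaCl2 2.2 mM, glucose 5.4 mM) with 1% fatty-acid-free BSA, then treated in KRH with 4% BSA. Inhibitors given as 1 h pretreatment (SKF-96365 dose series; AnC0A4 or KN-62 1 μM) before isoproterenol 50 nM. Medium heat-inactivated 60°C for 20 min. Free glycerol read colorimetrically at 540 nm, normalized to Bradford protein, fold over control.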"}, "[Ca2+]i in 3T3-L1 cells": {"tested_on": "[Ca2+]i in 3T3-L1 cells", "assay": "Fluo-4 intracellular calcium in 3T3-L1 cells", "assay_type": "cell-based, mouse", "settings": "SKF-96365 20 μM; for effect of inhibitor on TLQP-21-induced [Ca2+]i increase: TLQP-21 10 μM", "summary_of_the_method": "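Cells plated at 60% confluency on collagen-coated slides. Next day, loaded 30 min in HBSS with 2.5 μM Fluo-4 AM, washed 30 min, imaged live at 20X every second for 3 min. Agents added at 30 s; HBSS negative, ionomycin and UTP positive controls. Per-cell AUC over first 60 s, background-subtracted, basal-normalized, control-normalized, scaled 0–1; 8–50 cells, 2 experiments.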"}, "[2]": {"biological_target": "T1, m*C3aR1 (murinized hC3aR1) (Homo sapiens, UniProt Q16581, C420S/L413V/S400L/V103I/V419M)", "T1 sequence (Q16581 1-482 V103I/S400L/L413V/V419M/C420S)": "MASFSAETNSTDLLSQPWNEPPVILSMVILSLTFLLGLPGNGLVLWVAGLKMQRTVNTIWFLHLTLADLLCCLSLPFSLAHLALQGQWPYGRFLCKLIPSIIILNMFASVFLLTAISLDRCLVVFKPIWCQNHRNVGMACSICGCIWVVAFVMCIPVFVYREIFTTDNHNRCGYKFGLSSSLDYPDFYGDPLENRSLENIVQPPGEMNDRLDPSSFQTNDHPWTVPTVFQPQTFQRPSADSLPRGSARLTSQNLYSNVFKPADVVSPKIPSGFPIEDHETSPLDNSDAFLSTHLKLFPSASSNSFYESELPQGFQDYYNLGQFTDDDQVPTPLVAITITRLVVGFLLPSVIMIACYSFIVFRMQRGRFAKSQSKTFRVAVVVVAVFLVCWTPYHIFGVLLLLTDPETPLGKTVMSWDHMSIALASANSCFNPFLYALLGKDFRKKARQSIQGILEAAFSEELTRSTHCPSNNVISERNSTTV", "assay": "Tango β-arrestin recruitment assay, murinized hC3aR1", "assay_type": "cell-based", "settings": "ratio of EC50 hC3aR1 / m*C3aR1"}, "[3]": {"tested_on": "C3aR1 R161A, R340A and D417A mutants", "settings": "R340A, and D417A mutations, ref Sun et al., 1999; cited from earlier work"}, "C3aR1": {"tested_on": "C3aR1", "settings": "cited from earlier work"}}, "note": "Entries after “also recorded” stand apart in the source; their conditions may differ. Counter-ions that a name gives are not always drawn."}
{"molecule": "CC(C)NCC(O)c1ccc(O)c(O)c1", "note": "(centres unmarked) [ISO, Isoproterenol hydrochloride]", "values": [{"measurement": "Ca45 2+ uptake from the medium", "setting": "[1]", "value": "did not increase Ca45^2+ uptake under our experimental conditions and did not potentiate TLQP-21-mediated effects; also recorded: does not modify TLQP-21-induced Ca45^2+ uptake from the medium"}]}
{"molecule": "CN([C@@H](Cc1ccc(OS(=O)(=O)c2cccc3cnccc23)cc1)C(=O)N1CCN(c2ccccc2)CC1)S(=O)(=O)c1cccc2cnccc12", "note": "[KN-62]", "values": [{"measurement": "effect of inhibitor on basal or ISO-induced lipolysis", "setting": "3T3-L1 adipocytes", "value": "without affecting basal or ISO-induced lipolysis per se"}]}
{"molecule": "NC(N)=NCCC[C@H](NC(=O)COCC(c1ccccc1)c1ccccc1)C(=O)O", "note": "[SB290157]", "values": [{"measurement": "effect of inhibitor on TLQP-21-induced [Ca2+]i increase", "setting": "[Ca2+]i in 3T3-L1 cells", "value": "antagonized TLQP-21-mediated calcium influx; also recorded: this effect is antagonized by the C3aR1 antagonist SB290157"}]}
{"molecule": "COc1ccc(CCCOC(Cn2ccnc2)c2ccc(OC)cc2)cc1", "note": "(centres unmarked) [SKF-96365]", "values": [{"measurement": "effect of inhibitor on basal or ISO-induced lipolysis", "setting": "3T3-L1 adipocytes", "value": "without affecting basal or ISO-induced lipolysis"}, {"measurement": "basal fluorescence (Fluo-4)", "setting": "[Ca2+]i in 3T3-L1 cells", "value": "mild SKF-96365-induced elevation of basal fluorescence"}, {"measurement": "effect of inhibitor on TLQP-21-induced [Ca2+]i increase", "setting": "[Ca2+]i in 3T3-L1 cells", "value": "TLQP-21-induced increase in [Ca^2+]i, measured by Fluo-4 fluorescence, is blocked; also recorded: blocked the TLQP-21-induced increase in [Ca^2+]i"}]}
{"molecule": "C3a63–77: C3aR1 agonist C3a63–77 (LRRQHARASHLGLAR; C3a anaphylatoxin; UniProt P01024 734-748, looked up, fragment)", "values": [{"measurement": "increase in β-arrestin potency at m*C3aR1 versus hC3aR1", "setting": "[2]", "value": 8.5, "unit": "fold"}]}
{"molecule": "C3a: 77-amino-acid, full-length C3a; in b45 apparently the C3a63–77 peptide", "values": [{"measurement": "increase in β-arrestin potency at m*C3aR1 versus hC3aR1", "setting": "[2]", "value": 8.5, "unit": "fold"}, {"measurement": "C3a binding affinity to C3aR1 mutants", "setting": "[3]", "value": "complete loss of C3a binding affinity to C3aR1"}]}
{"molecule": "HFHHALPPAR", "values": [{"measurement": "biological activity of modified or truncated peptides", "setting": "C3aR1; ref Cero et al., 2014", "value": "only retained minimal biological activity"}]}
{"molecule": "RRRHFHHALPPAR", "values": [{"measurement": "biological activity of truncated peptide", "setting": "C3aR1; ref Rivolta et al., 2017", "value": "retains full biological activity"}]}
